ChEMBL document CHEMBL1157338, “5-alkylresorcinols from Merulius incarnatus” (J Nat Prod, 2006)
Converted amounts (≈) assume the structure as drawn. Each block holds one molecule with its values, some of them ahead of it. The source made the active and inactive calls. The rule behind the calls is not given here.

How the values were obtained:
[1] = tested on: Leishmania major; experiment: Antileishmanial activity against Leishmania major MRHO/IR/75/ER promastigotes after 72 hrs by alamar blue assay; format: functional, organism-based
Outline: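 Alamar Blue read-out against promastigotes, with pentamidine and amphotericin B as reference standards.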

[2] = tested on: Candida albicans; experiment: Antimicrobial activity against Candida albicans ATCC 90028 by broth dilution method; format: functional, organism-based
[3] = tested on: Aspergillus fumigatus; experiment: Antimicrobial activity against Aspergillus fumigatus ATCC 90906 by broth dilution method; format: functional, organism-based
[4] = tested on: Nakaseomyces glabratus; experiment: Antimicrobial activity against Candida glabrata ATCC 90030 by broth dilution method; format: functional, organism-based
[5] = tested on: Pichia kudriavzevii; experiment: Antimicrobial activity against Candida krusei ATCC 6258 by broth dilution method; format: functional, organism-based
[6] = tested on: Vero; experiment: Cytotoxicity against african green monkey Vero cells at 25 ug/ml; format: cell-based; details: chlorocebus sabaeus
[7] = tested on: Staphylococcus aureus; experiment: Antimicrobial activity against methicillin-resistant Staphylococcus aureus ATCC 43300 by antimicrobial susceptibility test; format: functional, organism-based
[8] = tested on: Mycobacterium intracellulare; experiment: Antimicrobial activity against Mycobacterium intracellular ATCC 23068 by alamar blue method; format: functional, organism-based
Outline: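 Modified Alamar Blue procedure, highest concentration 20 µg/mL. IC50 taken from dose-response curves, with amphotericin B as positive control.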

[9] = tested on: Cryptococcus neoformans; experiment: Antimicrobial activity against Cryptococcus neoformans ATCC 90113 by broth dilution method; format: functional, organism-based

Structure (SMILES): N=C(N)c1ccc(OCCCCCOc2ccc(C(=N)N)cc2)cc1 [PENTAMIDINE]
IC50 [1]: 0.6 µg/mL (≈ 1.76 µM) | IC90 [1]: 1.9 µg/mL (≈ 5.58 µM)

Structure (SMILES): CCCCCCCCCCCCCCCCCc1cc(O)cc(O)c1
Activity [2]: inactive | Activity [3]: inactive | Activity [4]: inactive | Activity [5]: inactive

Structure (SMILES): C=CCCC/C=C\C/C=C\CCCCCCCc1cc(O)cc(O)c1
IC50 [1]: 3.6 µg/mL (≈ 10.5 µM) | IC90 [1]: 7 µg/mL (≈ 20.4 µM) | Activity [6]: Non-toxic | IC50 [7]: 2.5 µg/mL (≈ 7.3 µM)

Structure (SMILES): O=C(O)c1cn(C2CC2)c2cc(N3CCNCC3)c(F)cc2c1=O [CIPROFLOXACIN]
IC50 [8]: 0.4 µg/mL (≈ 1.21 µM)

Structure (SMILES): CCCCCCCCCCCCCCCc1cc(O)cc(O)c1
Activity [2]: inactive | Activity [3]: inactive | Activity [4]: inactive | Activity [5]: inactive

Structure (SMILES): CCCCCCCC/C=C\CCCCCCCc1cc(O)cc(O)c1
IC50 [8]: 10 µg/mL (≈ 28.9 µM) | IC50 [7]: 8 µg/mL (≈ 23.1 µM)

IC50 [9]: 0.75 µg/mL (≈ 0.812 µM)
Structure (SMILES): C[C@@H]1[C@H](O)[C@@H](C)/C=C/C=C/C=C/C=C/C=C/C=C/C=C/[C@H](O[C@@H]2O[C@H](C)[C@@H](O)[C@H](N)[C@@H]2O)C[C@@H]2O[C@](O)(C[C@@H](O)C[C@@H](O)[C@H](O)CC[C@@H](O)C[C@@H](O)CC(=O)O[C@H]1C)C[C@H](O)[C@H]2C(=O)O [AMPHOTERICIN B]

Structure (SMILES): C=CCCC/C=C\C=C\CCCCCCCCc1cc(O)cc(O)c1
IC50 [7]: 15 µg/mL (≈ 43.8 µM)

Structure (SMILES): CCCCC/C=C\C/C=C\CCCCCCCc1cc(O)cc(O)c1
IC50 [7]: 6.5 µg/mL (≈ 18.9 µM)
